These results are taken from ChEMBL document CHEMBL3124872, “Discovery and early development of TMC647055, a non-nucleoside inhibitor of the hepatitis C virus NS5B polymerase” (J Med Chem, 2014).

A short description of data set [1]: Cytotoxicity against human HuH7 cells. It counts as cell-based, Huh-7.
The subject of data set [2] is Hepatitis C virus. In words: Antiviral activity against Hepatitis C virus genotype 1b infected in human HuH7 cells after 72 hrs by luciferase reporter gene assay in presence of 40% human plasma relative to control. It counts as functional, Hepacivirus hominis, Huh-7. In general terms: Reporter assays use an easily measured gene product as a stand-in for the process of interest.

Data set [3] is described as follows: Binding affinity to His6-tagged Hepatitis C virus Con 1b NS5B delta21 RNA dependent RNA polymerase expressed in Escherichia coli Rosetta 2 (DE3) by surface plasmon resonance analysis. Also noted: species or system Hepatitis C virus (isolate Con1). The gist of the method:
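Surface plasmon resonance binding to NS5B polymerase of the stated genotype; association and dissociation rate constants measured, from which Kd and residence half-life were derived; median Kd reported.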
(Surface plasmon resonance follows binding to a sensor surface in real time, without labels.)

Data set [4] is described as follows: Cytotoxicity against human MT4 cells. It counts as cell-based.
The test system of data set [5] is Hepatitis C virus. Put plainly: Antiviral activity against Hepatitis C virus genotype 1b infected in human HuH7 cells after 72 hrs by luciferase reporter gene assay. The note with it: Huh-7, 72 h. It counts as functional, organism-based, Hepacivirus hominis.
Data set [6] in a line: Drug uptake in Sprague-Dawley rat liver at 10 mg/kg, po after 7 hrs. To be noted: read-out: Drug uptake. Also on record: dose 10 mg/kg, route oral. It counts as ADME, organism-based.
A short description of data set [7]: Plasma clearance in Sprague-Dawley rat at 2 mg/kg, iv and 10 mg/kg, po. It counts as ADME, organism-based.
Data set [8] is described as follows: Drug metabolism in human liver microsomes at 5 uM after 15 mins. To be noted: read-out: Drug metabolism. It counts as ADME. The gist of the method:
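Stability in human liver microsomes: test compound at 5 μM, incubated 15 min; reported as percentage of compound metabolized.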
(In general: Microsomes from liver hold many membrane-bound enzymes, among them those of drug oxidation.)

Data set [9] is described as follows: Oral bioavailability in Sprague-Dawley rat at 10 mg/kg. In kind it is ADME, organism-based. To be noted: in vivo.
The nature of data set [10]: Drug metabolism in rat liver microsomes after 15 mins. In kind it is ADME. The note with it: read-out: Drug metabolism.
Data set [11] in a line: Ratio of drug level in liver to plasma in Sprague-Dawley rat at 10 mg/kg, po after 7 hrs. It counts as ADME, organism-based. Also on record: dose 10 mg/kg, route oral.
Data set [12] relates to Hepatitis C virus. Put plainly: Antiviral activity against Hepatitis C virus genotype 1b infected in human HuH7 assessed as rebound of replicon RNA at 0.25 uM preincubated for 2 weeks followed by 3 week rebound phase by RT-PCR analysis. In kind it is functional, organism-based. To be noted: Hepacivirus hominis, Huh-7. The gist of the method: (§1)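 Huh7-Luc replicon cells incubated 14 days with compound alone or in combination, followed by a 3-week rebound phase without inhibitor; replicon RNA followed for clearance and rebound.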

In data set [13] the test system is Hepatitis C virus. Put plainly: Antiviral activity against Hepatitis C virus genotype 1b infected in human assessed as reduction in plasma HCV RNA level administered for 10 days measured on day 11. In kind it is functional, organism-based. The note with it: Hepacivirus hominis. The gist of the method: (§2)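 HCV genotype 1a- and 1b-infected patients received oral 1000 mg b.i.d. together with an NS3/4A protease inhibitor at 150 mg q.d. for 10 days. The read-out was the median decrease in plasma HCV RNA (log10 IU/mL) at day 11.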

For data set [14], the system named is Hepatitis C virus. In words: Antiviral activity against Hepatitis C virus genotype 1a infected in human assessed as reduction in plasma HCV RNA level administered for 10 days measured on day 11. To be noted: Hepacivirus hominis, subtype 1a. In kind it is functional, organism-based. The gist of the method:
as §2

Data set [15] relates to Hepatitis C virus. In words: Antiviral activity against Hepatitis C virus genotype 1b infected in human HuH7 assessed as suppression of formation of resistant colonies at 0.2 uM preincubated for 2 weeks followed by 3 week rebound phase by RT-PCR analysis. It counts as functional, organism-based. To be noted: Hepacivirus hominis, Huh-7. The gist of the method: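 Colony formation test in Huh7-Luc replicon cells incubated for 2−3 weeks with inhibitor alone (0.20 μM), scored for formation of resistant colonies.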

The test system of data set [16] is Hepatitis C virus. Put plainly: Antiviral activity against Hepatitis C virus genotype 1b infected in human HuH7 assessed as clearance of replicon cells at 0.25 uM preincubated for 2 weeks followed by 3 week rebound phase by RT-PCR analysis. It counts as functional, organism-based. To be noted: Hepacivirus hominis, Huh-7. The gist of the method: as §1

Active and inactive are the calls of the source. The calls are words filed in the database; no cut-off is given here.

One may read the CC50 as the concentration that lowers cell viability or growth by half. By Kd is commonly meant the concentration at which binding is half-saturated. Higher therefore signals a looser complex. Turning to `COc1ccc2c(c1)C=C1Cn3c-2c(C2CCCCC2)c2ccc(cc23)C(=O)NS(=O)(=O)N(C)CCCCCCN(C)C1=O`, the CC50 in [1] and in data set [4] was more than 25 µM each time. Also, in data set [2], the “fold change (FC)” value was found to be 10. The Kd in data set [3] was determined as 0.0008 µM.

A word on the EC50: it is the midpoint of the concentration-response curve. High values mean a less potent agent, low ones a more potent agent. As for `COc1ccc2c(c1)C=C1Cn3c-2c(C2CCCCC2)c2ccc(cc23)C(=O)NS(=O)(=O)N(C)CCCCN(C)C1=O`, the cytotoxic concentration (CC50) in data set [1] and in [4] was more than 25 µM in each case. Moreover, the EC50 in data set [5] was 0.075 µM.

On to `COc1ccc2c(c1)C=C1Cn3c-2c(C2CCCCC2)c2ccc(cc23)C(=O)NS(=O)(=O)N(C)CCCN(C)C1=O`, for which the CC50 in data set [1] and in [4] was more than 25 µM in each case. In data set [2], the “fold change (FC)” value was determined as 10. The compound also gave a Kd in [3] of 0.007 µM.

Turning to `COc1ccc2c(c1)C=C1Cn3c-2c(C2CCCCC2)c2ccc(cc23)C(=O)NS(=O)(=O)N(C)CCCCCNC1=O`, the CC50 in [1] and in data set [4] was more than 25 µM in each case. The “fold change (FC)” value in [2] stood at 10. The Kd in data set [3] is 0.0009 µM. Besides, the concentration at 7 h in [6] came to 6320 ng/g.

For `COc1ccc2c(c1)C=C1Cn3c-2c(C2CCCCC2)c2ccc(cc23)C(=O)NS(=O)(=O)N(C)CCN(C)CCNC1=O`, the CC50 in [1] and in data set [4] was more than 25 µM in each case. In data set [2], the “fold change (FC)” value came out at 10.

With `COc1ccc2c(c1)C=C1Cn3c-2c(C2CCCCC2)c2ccc(cc23)C(=O)NS(=O)(=O)N2CCN(CCNC1=O)CC2`, the CC50 in data set [1] and in [4] was more than 25 µM each time. Also, the “fold change (FC)” value in [2] stood at 10. Further, the Kd in data set [3] turned out to be 0.025 µM.

Regarding `CN1CCOCCN(C)S(=O)(=O)NC(=O)c2ccc3c(C4CCCCC4)c4n(c3c2)CC(=Cc2cc(Cl)ccc2-4)C1=O`, the CC50 in data set [1] and in data set [4] was more than 25 µM each time. In data set [2], the “fold change (FC)” value is 10. The compound also registered a Kd in [3] of 0.0015 µM.

With `CN1CCOCCN(C)S(=O)(=O)NC(=O)c2ccc3c(C4CCCCC4)c4n(c3c2)CC(=Cc2cc(F)ccc2-4)C1=O`, the half-maximal cytotoxic concentration (CC50) in [1] and in data set [4] was more than 25 µM throughout. Moreover, the “fold change (FC)” value in data set [2] is given as 10. The concentration at 7 h in data set [6] came to 6560 ng/g.

In the case of `COc1ccc2c(c1)C=C1Cn3c-2c(C2CCCCC2)c2ccc(cc23)C(=O)NS(=O)(=O)N(C)CCCCNC1=O`, the CC50 in [1] and in [4] was more than 25 µM each time. In addition, the “fold change (FC)” value in [2] was 10. The compound also yielded a Kd in data set [3] of 0.0071 µM.

For `COc1ccc2c(c1)C=C1Cn3c-2c(C2CCCCC2)c2ccc(cc23)C(=O)NS(=O)(=O)NCCCCN(C)C1=O`, the CC50 in [1] and in [4] was more than 25 µM throughout. Moreover, the “fold change (FC)” value in data set [2] is recorded as 10. In addition, binding in data set [3] was put at a Kd of 0.015 µM.

On to `COc1ccc2c(c1)C=C1Cn3c-2c(C2CCCCC2)c2ccc(cc23)C(=O)NS(=O)(=O)N(C)CCN2CCN(CC2)C1=O`, for which the CC50 in data set [1] and in data set [4] was more than 25 µM throughout. The “fold change (FC)” value in data set [2] came to 10. Besides, in [6], the concentration at 7 h worked out at 299 ng/g.

As for `COc1ccc2c(c1)C[C@@H]1Cn3c-2c(C2CCCCC2)c2ccc(cc23)C(=O)NS(=O)(=O)N(C)CCOCCN(C)C1=O`, the CC50 in [1] and in data set [4] was more than 25 µM each time. Further, the “fold change (FC)” value in data set [2] amounted to 10. The concentration at 7 h in data set [6] amounted to 898 ng/g.

Take `COc1ccc2c(c1)C[C@H]1Cn3c-2c(C2CCCCC2)c2ccc(cc23)C(=O)NS(=O)(=O)N(C)CCOCCN(C)C1=O`: the CC50 in data set [1] and in data set [4] was more than 25 µM in each case. Besides, the “fold change (FC)” value in [2] is reported as 10.

In general, bioavailability refers to dose-corrected exposure relative to a reference, in per cent. The Kp is tissue or fluid exposure divided by exposure in the circulation. As for `COc1ccc2c(c1)[C@@H]1C[C@]13Cn1c-2c(C2CCCCC2)c2ccc(cc21)C(=O)NS(=O)(=O)N(C)CCOCCN(C)C3=O`, the CC50 in data set [1] and in data set [4] was more than 25 µM each time. This compound had an EC50 in data set [5] of 0.04 µM. Also, in data set [2], the “fold change (FC)” value was 10. This compound gave a clearance in data set [7] of 86.7 mL/min/kg. In [8], the metabolised at 0.25 h, 5 µM stood at 95%. This compound gave a bioavailability in [9] of 51%. Also, the metabolised at 0.25 h in [10] stood at 70%. For the same compound, the Kp at 7 h in data set [11] turned out to be 38. Besides, the concentration at 7 h in [6] was found to be 3200 ng/g.

Turning to `COc1ccc2c(c1)C=C1CN(C)CCCCN(C)S(=O)(=O)NC(=O)c3ccc4c(C5CCCCC5)c-2n(c4c3)C1`, the CC50 in data set [1] and in data set [4] was more than 25 µM in each case. This compound showed an EC50 in data set [5] of 2.34 µM. In addition, the “fold change (FC)” value in data set [2] came out at 10.

Consider `COc1ccc2c(c1)[C@H]1C[C@@]13Cn1c-2c(C2CCCCC2)c2ccc(cc21)C(=O)NS(=O)(=O)N(C)CCOCCN(C)C3=O`, for which the CC50 in data set [1] and in data set [4] was more than 25 µM in each case. In data set [5], this compound yielded an EC50 of 0.8 µM. Also, the “fold change (FC)” value in data set [2] was determined as 10.

Regarding `COc1ccc2c(O[C@@H]3C[C@H]4C(=O)N[C@]5(C(=O)NS(=O)(=O)C6CC6)C[C@H]5/C=C\CCCCN(C)C(=O)[C@@H]4C3)cc(-c3nc(C(C)C)cs3)nc2c1C`, the result in data set [12], in data set [15] and in [16] was inactive. The result in data set [13] and in data set [14] was Active.
